Test results: ChEMBL document CHEMBL2401624, “Synthesis and biological evaluation of novel substituted pyrrolo[1,2-a]quinoxaline derivatives as inhibitors of the human protein kinase CK2” (Eur J Med Chem, 2013)

Tests used:
Jurkat [1] = assay: Selectivity index, ratio of CC50 for human PHA-activated PBMC to CC50 for human Jurkat cells
Jurkat [2] = assay: Antiproliferative activity against human Jurkat cells after 1 to 3 days by MTS assay; format: functional
Method in brief: (§1)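 Leukemic lines grown in RPMI 1640 with 10% FCS, penicillin/streptomycin and L-glutamine at 37°C, 5% CO2. Cells washed twice in PBS, plated in quadruplicate with compound at 0, 1, 5, 10, 20 and 50 µM for 1, 2 and 3 days. MTS added for 3 h at 37°C, absorbance read at 490 nm. CC50 after 3 days by linear regression, mean ± SD of 3 independent experiments.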

MV4-11 [3] = assay: Antiproliferative activity against human MV4-11 cells after 1 to 3 days by MTS assay; format: functional; method in brief: as §1
[4] = Cytotoxicity against human PHA-activated PBMC after 1 to 3 days by MTS assay; format: cell-based
Method in brief: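 PBMNC from blood of healthy volunteers, isolated by Ficoll gradient centrifugation and stimulated with PHA (5 µg/mL). Cells washed in PBS, plated in quadruplicate with compound at 0, 1, 5, 10, 20 and 50 µM for 1 to 3 days. MTS read at 490 nm after 3 h at 37°C. CC50 at day 3 by linear regression, mean ± SD of 3 independent experiments.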

Casein kinase II = Casein kinase II (Homo sapiens, UniProt P19784+P67870+P68400); assay: Inhibition of human recombinant CK2 expressed in Escherichia coli BL21(DE3) using RRRDDDSDDD as substrate after 15 mins by capillary electrophoretic analysis
K562 = assay: Antiproliferative activity against human K562 cells after 1 to 3 days by MTS assay; format: functional; method in brief: as §1
U-937 = assay: Antiproliferative activity against human U937 cells after 1 to 3 days by MTS assay; format: functional; method in brief: as §1
MV4-11 [5] = assay: Selectivity index, ratio of CC50 for human PHA-activated PBMC to CC50 for human MV4-11 cells

Casein kinase II, sequence (P67870 whole entry): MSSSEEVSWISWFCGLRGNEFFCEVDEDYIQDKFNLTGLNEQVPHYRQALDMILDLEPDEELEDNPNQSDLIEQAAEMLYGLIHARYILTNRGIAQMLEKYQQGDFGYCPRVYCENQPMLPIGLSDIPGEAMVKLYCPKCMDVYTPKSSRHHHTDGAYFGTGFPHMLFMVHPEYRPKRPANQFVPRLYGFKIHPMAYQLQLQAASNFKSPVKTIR
Casein kinase II, sequence (P68400 whole entry): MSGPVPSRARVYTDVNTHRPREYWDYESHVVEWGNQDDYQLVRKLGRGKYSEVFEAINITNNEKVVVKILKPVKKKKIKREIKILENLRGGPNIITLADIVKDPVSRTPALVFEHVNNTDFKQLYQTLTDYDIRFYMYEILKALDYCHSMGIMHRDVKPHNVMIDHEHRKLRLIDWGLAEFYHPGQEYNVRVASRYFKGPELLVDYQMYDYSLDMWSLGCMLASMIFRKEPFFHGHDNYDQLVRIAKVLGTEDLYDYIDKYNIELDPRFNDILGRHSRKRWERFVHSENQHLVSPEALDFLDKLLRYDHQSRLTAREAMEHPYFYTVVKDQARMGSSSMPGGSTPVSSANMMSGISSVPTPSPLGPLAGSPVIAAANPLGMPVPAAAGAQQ
Casein kinase II, sequence (P19784 whole entry): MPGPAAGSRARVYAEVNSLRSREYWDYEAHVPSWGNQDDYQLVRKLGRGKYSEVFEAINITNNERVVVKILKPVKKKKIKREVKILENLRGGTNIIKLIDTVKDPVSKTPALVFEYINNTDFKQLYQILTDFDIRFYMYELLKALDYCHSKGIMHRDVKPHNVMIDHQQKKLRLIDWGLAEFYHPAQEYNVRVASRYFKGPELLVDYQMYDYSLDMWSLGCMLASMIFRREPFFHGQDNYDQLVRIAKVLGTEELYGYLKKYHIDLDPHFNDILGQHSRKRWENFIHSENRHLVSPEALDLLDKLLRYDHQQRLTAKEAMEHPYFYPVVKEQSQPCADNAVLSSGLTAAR

| IC50 (Casein kinase II) | Structure (SMILES) | Selectivity Index (Jurkat [1]) | CC50 (Jurkat [2]) | CC50 (MV4-11 [3]) | CC50 [4] | CC50 (K562) | CC50 (U-937) | Selectivity Index (MV4-11 [5]) |
| --- | --- | --- | --- | --- | --- | --- | --- | --- |
| 0.85 µM | C#Cc1cccc(Nc2ccc3c(c2)nc(C(=O)O)c2cccn23)c1 | – | – | – | – | – | – | – |
| 4.28 µM | O=C(O)c1cc2c(Nc3cccc(Cl)c3)nc3ccccc3n2c1 | – | > 50 µM | > 50 µM | > 50 µM | > 50 µM | > 50 µM | – |
| 1.89 µM | C#Cc1cccc(Nc2nc3ccccc3n3cc(C(=O)O)cc23)c1 | – | 41 µM | > 50 µM | > 50 µM | > 50 µM | > 50 µM | – |
| 0.049 µM | O=C(O)c1ccn2c1c(Nc1cccc(Cl)c1)nc1ccccc12 | – | > 50 µM | > 50 µM | > 50 µM | 42 µM | 47.7 µM | – |
| 0.134 µM | C#Cc1cccc(Nc2nc3ccccc3n3ccc(C(=O)O)c23)c1 | – | > 50 µM | > 50 µM | > 50 µM | > 50 µM | > 50 µM | – |
| 0.078 µM | C#Cc1cccc(Nc2nc3cc(C(=O)O)ccc3n3cccc23)c1 | – | > 50 µM | 20 µM | > 50 µM | > 50 µM | > 50 µM | >2.5 |
| 0.834 µM | C#Cc1cccc(Nc2nc3ccc(C(=O)O)cc3n3cccc23)c1 | – | > 50 µM | > 50 µM | > 50 µM | > 50 µM | > 50 µM | – |

More lines, now with the values behind:

| Structure (SMILES) | IC50 (Casein kinase II) | Selectivity Index (Jurkat [1]) | CC50 (Jurkat [2]) | CC50 (MV4-11 [3]) | CC50 [4] | CC50 (K562) | CC50 (U-937) | Selectivity Index (MV4-11 [5]) |
| --- | --- | --- | --- | --- | --- | --- | --- | --- |
| O=C(O)c1nc2cc(Nc3cccc(Cl)c3)ccc2n2cccc12 | 0.982 µM | 1.6 | 31.4 µM | 47 µM | > 50 µM | > 50 µM | 39.2 µM | – |
| O=C(O)c1ccc2c(c1)nc(Nc1cccc(Cl)c1)c1cc(-c3cccnc3)cn12 | 1.57 µM | – | – | – | – | – | – | – |
| C#Cc1cccc(Nc2nc3cc(C(=O)O)ccc3n3cc(-c4cccnc4)cc23)c1 | 0.89 µM | – | – | – | – | – | – | – |
| Nc1cccc(C#Cc2ccc3c(c2)nc(C(=O)O)c2cccn23)c1 | 8.25 µM | – | – | – | – | – | – | – |
| O=C(O)c1ccc2c(c1)nc(Nc1cccc(Cl)c1)c1cccn12 | 0.118 µM | – | > 50 µM | 20 µM | > 50 µM | > 50 µM | > 50 µM | >2.5 |
| O=C(O)c1ccc2nc(Nc3cccc(Cl)c3)c3cccn3c2c1 | 0.834 µM | – | > 50 µM | > 50 µM | > 50 µM | > 50 µM | > 50 µM | – |
| O=c1oc2c(O)c(O)cc3c(=O)oc4c(O)c(O)cc1c4c23 [ELLAGIC ACID] | 0.04 µM | – | – | – | – | – | – | – |
| O=C(O)c1ccc2c(c1)nc(Nc1cccc(Cl)c1)c1ccncc12 [SILMITASERTIB] | – | – | 4.5 µM | 3 µM | 50 µM | 7 µM | 4.2 µM | – |
